# Key:
# Assay type in all cases: cell-based
# [1] = target: Transient receptor potential cation channel subfamily A member 1 (Rattus norvegicus) (UniProt Q6RI86); assay: Activation of rat TRPA1 expressed in HEK293 cells assessed as stimulation of intracellular Ca2+ levels relative to 100 uM allyl isothiocyanate
# In short: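 Efficacy on stably transfected rat TRPA1-HEK293 cells is the intracellular Ca2+ rise expressed as percent of the allyl isothiocyanate response. Means ± SEM, N = 3.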
# [2] = target: T1, Transient receptor potential cation channel subfamily A member 1 (Rattus norvegicus, UniProt Q6RI86); assay: Activation of rat TRPA1 expressed in HEK293 cells assessed as stimulation of intracellular Ca2+ levels
# T1 sequence (Q6RI86 whole entry): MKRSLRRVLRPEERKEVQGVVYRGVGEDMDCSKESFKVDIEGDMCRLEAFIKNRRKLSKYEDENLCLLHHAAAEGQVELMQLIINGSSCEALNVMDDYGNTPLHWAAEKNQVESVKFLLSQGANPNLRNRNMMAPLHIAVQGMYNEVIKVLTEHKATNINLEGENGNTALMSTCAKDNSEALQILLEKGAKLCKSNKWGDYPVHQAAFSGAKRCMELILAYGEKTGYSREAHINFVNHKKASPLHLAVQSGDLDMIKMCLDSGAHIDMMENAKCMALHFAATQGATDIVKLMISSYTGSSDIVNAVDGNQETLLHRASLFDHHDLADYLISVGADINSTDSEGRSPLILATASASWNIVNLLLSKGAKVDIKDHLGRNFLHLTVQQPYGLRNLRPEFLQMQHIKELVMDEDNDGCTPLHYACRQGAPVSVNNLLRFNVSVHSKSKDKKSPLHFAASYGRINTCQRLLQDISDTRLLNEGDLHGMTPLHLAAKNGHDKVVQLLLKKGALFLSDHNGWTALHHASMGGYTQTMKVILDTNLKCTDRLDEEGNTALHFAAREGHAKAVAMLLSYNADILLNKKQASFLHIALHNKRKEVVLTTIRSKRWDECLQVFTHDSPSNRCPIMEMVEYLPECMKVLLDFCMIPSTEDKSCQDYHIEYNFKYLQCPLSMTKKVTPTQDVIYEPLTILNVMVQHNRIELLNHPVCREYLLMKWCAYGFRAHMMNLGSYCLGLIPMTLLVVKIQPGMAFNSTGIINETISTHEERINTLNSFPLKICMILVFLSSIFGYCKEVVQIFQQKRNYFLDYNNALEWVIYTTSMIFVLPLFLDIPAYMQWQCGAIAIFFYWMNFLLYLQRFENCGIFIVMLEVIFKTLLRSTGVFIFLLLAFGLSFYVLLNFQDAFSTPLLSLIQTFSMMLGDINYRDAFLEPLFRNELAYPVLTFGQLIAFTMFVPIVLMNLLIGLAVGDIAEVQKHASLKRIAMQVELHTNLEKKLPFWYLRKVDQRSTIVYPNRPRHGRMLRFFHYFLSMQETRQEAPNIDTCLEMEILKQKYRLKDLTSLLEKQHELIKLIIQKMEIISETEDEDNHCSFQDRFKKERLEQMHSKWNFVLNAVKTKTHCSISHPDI
# In short: (§1)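 HEK293 cells stably transfected with rat TRPA1, rat TRPM8 or rat TRPV3 cDNA. Compounds were applied and the rise in intracellular Ca2+ was recorded.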
# [3] = target: T1, Transient receptor potential cation channel subfamily A member 1; assay: Inhibition of rat TRPA1 expressed in HEK293 cells assessed as reduction in 100 uM allyl isothiocyanate-stimulated increase in intracellular Ca2+ levels
# In short: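 Rat TRPA1-HEK293 stable cells were preincubated 5 min with compound, then incubation continued with allyl isothiocyanate.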
# [4] = target: Transient receptor potential cation channel subfamily M member 8 (Rattus norvegicus) (UniProt Q8R455); assay: Activation of rat TRPM8 expressed in HEK293 cells assessed as stimulation of intracellular Ca2+ levels relative to 4 uM ionomycin
# Transient receptor potential cation channel subfamily M member 8 (Rattus norvegicus), sequence (Q8R455 whole entry, looked up): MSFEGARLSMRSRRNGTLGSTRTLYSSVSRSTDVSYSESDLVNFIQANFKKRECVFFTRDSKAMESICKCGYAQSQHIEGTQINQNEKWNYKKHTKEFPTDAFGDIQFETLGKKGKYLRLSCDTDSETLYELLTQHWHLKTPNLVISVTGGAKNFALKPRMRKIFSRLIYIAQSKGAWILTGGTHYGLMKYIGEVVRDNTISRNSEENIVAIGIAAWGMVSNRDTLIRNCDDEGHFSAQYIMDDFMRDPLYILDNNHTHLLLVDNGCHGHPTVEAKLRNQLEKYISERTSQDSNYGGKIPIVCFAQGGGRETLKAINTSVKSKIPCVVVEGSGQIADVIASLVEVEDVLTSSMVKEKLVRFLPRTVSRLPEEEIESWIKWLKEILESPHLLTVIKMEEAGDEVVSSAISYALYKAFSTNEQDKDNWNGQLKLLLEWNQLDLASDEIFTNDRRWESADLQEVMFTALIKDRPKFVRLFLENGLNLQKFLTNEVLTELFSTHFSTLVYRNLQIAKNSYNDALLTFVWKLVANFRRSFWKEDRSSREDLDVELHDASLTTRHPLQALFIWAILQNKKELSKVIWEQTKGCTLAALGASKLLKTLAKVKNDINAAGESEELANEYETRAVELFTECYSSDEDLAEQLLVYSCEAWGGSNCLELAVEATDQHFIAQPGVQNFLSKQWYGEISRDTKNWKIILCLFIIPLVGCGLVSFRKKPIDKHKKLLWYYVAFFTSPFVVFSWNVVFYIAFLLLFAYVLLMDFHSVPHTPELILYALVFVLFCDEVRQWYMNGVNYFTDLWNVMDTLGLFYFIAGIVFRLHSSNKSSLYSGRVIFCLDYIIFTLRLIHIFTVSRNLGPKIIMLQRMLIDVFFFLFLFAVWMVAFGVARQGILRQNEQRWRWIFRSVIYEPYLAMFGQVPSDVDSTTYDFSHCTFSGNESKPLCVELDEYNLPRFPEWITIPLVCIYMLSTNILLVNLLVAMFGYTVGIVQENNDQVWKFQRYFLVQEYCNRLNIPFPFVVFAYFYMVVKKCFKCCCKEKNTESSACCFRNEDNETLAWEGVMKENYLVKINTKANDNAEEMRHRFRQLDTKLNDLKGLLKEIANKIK
# In short: (§2)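 Efficacy on HEK293 cells stably expressing rat TRPM8 or rat TRPV3 is the intracellular Ca2+ elevation expressed as percent of the ionomycin response.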
# [5] = target: T2, Transient receptor potential cation channel subfamily M member 8 (Rattus norvegicus, UniProt Q8R455); assay: Activation of rat TRPM8 expressed in HEK293 cells assessed as stimulation of intracellular Ca2+ levels; in short: as §1
# T2 sequence (Q8R455 whole entry): as the sequence (Q8R455 whole entry, looked up) above
# [6] = target: T2, Transient receptor potential cation channel subfamily M member 8; assay: Inhibition of rat TRPM8 expressed in HEK293 cells assessed as reduction in […] icilin-stimulated increase in intracellular Ca2+ levels
# [7] = target: T2, Transient receptor potential cation channel subfamily M member 8; assay: Inhibition of rat TRPM8 expressed in HEK293 cells assessed as reduction in 20 uM menthol-stimulated increase in intracellular Ca2+ levels
# In short: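 IC50 on rat TRPM8 stably expressed in HEK293 cells, measured as inhibition of the intracellular Ca2+ response to icilin or menthol. Means ± SEM, N = 3.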
# HEK293 = assay: Activation of rat TRPV3 expressed in HEK293 cells assessed as stimulation of intracellular Ca2+ levels relative to 4 uM ionomycin; in short: as §2
# [8] = Inhibition of rat TRPV3 expressed in HEK293 cells assessed as reduction in 100 uM thymol-stimulated increase in intracellular Ca2+ levels
# [9] = Activation of rat TRPV3 expressed in HEK293 cells assessed as stimulation of intracellular Ca2+ levels; in short: as §1
# Transient receptor potential cation channel subfamily A member 1 (Rattus norvegicus), sequence (Q6RI86 whole entry): as the sequence (Q6RI86 whole entry) above
Compound,Efficacy [1] [%],EC50 [2] [µM],IC50 [3] [µM],Efficacy [4] [%],EC50 [5] [µM],IC50 [6] [µM],IC50 [7] [µM],IC50 [8] [µM],EC50 [9] [µM],Efficacy (HEK293) [%]
COc1ccc(NC(=O)Oc2cc(C)ccc2C(C)C)cc1,264,7.4,4.5,30.3,5.1,2.5,5.2,64.3,–,< 10
Cc1ccc(C(C)C)c(OC(=O)Cc2ccc(-c3ccccc3)cc2)c1,226,1.8,20.9,< 10,–,> 100,> 100,1.5,3.8,52.7
Cc1ccc(C(C)C)c(C(=O)Oc2ccc(-c3ccccc3)cc2)c1,195,7.4,12.7,< 10,–,> 100,> 100,2.9,14.5,64.3
Cc1ccc(C(C)C)c(C(=O)NCCc2ccccc2)c1,< 10,–,> 100,64.1,0.27,0.6,0.32,75.4,–,< 10
Cc1ccc(C(C)C)c(O)c1 [THYMOL],119,287,125,31.1,52.2,315,169,–,84.1,34.7
COc1ccc(NC(=O)Nc2cc(C)ccc2C(C)C)cc1,114,14.1,34.4,< 10,–,38.5,77.5,85.4,–,< 10
Cc1ccc(C(C)C)c(C(=O)NCCc2c[nH]c3ccc(OCc4ccccc4)cc23)c1,241,25.9,70.2,< 10,–,69.4,61.4,41.9,–,< 10
Cc1ccc(C(C)C)c(NC(=O)Cc2cccc(I)c2)c1,154,20.5,43.2,< 10,–,11.6,14.1,20.4,15.9,15
COc1ccc(C(=O)Nc2cc(C)ccc2C(C)C)cc1,149,45.9,> 100,58.1,4.8,14.7,15.2,> 100,–,< 10
Cc1ccc(C(C)C)c(C(=O)Nc2ccc(Cl)cc2)c1,< 10,–,26.1,43.2,0.85,4.8,5,4.9,11.8,43.4
Cc1ccc(C(C)C)c(N)c1,57.4,64.2,212,33.8,43.4,238,113,> 100,–,< 10
Cc1ccc(C(C)C)c(NC(=O)Nc2ccc(C(C)(C)C)cc2)c1,235,4.3,25,< 10,–,> 100,26.7,3.3,7.6,31.6
Cc1ccc(C(C)C)c(NC(=O)Nc2ccc(-c3ccccc3)cc2)c1,224,32.2,27.9,< 10,–,37.4,25.4,12.8,5.9,16.9

# Continued, in another order:
Efficacy [1] [%],EC50 [2] [µM],IC50 [3] [µM],Efficacy [4] [%],EC50 [5] [µM],IC50 [6] [µM],IC50 [7] [µM],IC50 [8] [µM],EC50 [9] [µM],Compound,Efficacy (HEK293) [%]
178,41,4.1,< 10,–,23.1,73.7,50.3,–,Cc1ccc(C(C)C)c(NC(=O)Oc2ccc(C(F)(F)F)cc2)c1,< 10
194,3.6,3.6,< 10,–,> 100,77.4,5,4,COc1ccc(OC(=O)c2cc(C)ccc2C(C)C)cc1,27.1
65.4,3.9,3.6,13.9,45.8,3.2,4.4,75.1,59.7,Cc1ccc(C(C)C)c(C(=O)Nc2ccc(C(F)(F)F)cc2)c1,22.1
97.9,0.6,0.84,40,0.6,1.9,1.2,1.1,1.2,Cc1ccc(C(C)C)c(C(=O)Nc2ccc(C(C)(C)C)cc2)c1,36.5
149,1,2.7,< 10,–,6.5,5,9.7,4.9,COc1ccc(C(=O)Oc2cc(C)ccc2C(C)C)cc1,23.1
132,1.3,0.78,< 10,–,0.7,0.85,1.9,1.4,Cc1ccc(C(C)C)c(NC(=O)Oc2ccc(C(C)(C)C)cc2)c1,62.5
212,6.5,3.9,< 10,–,31.2,78.3,29.7,6.3,Cc1ccc(C(C)C)c(NC(=O)Cc2ccc(-c3ccccc3)cc2)c1,39.3
204,6.4,8.8,24.5,0.44,1,1,6.2,10.6,Cc1ccc(C(C)C)c(NC(=O)c2ccc(C(C)(C)C)cc2)c1,34.8
204,3.3,5.5,< 10,–,21.2,18.6,6.5,7.7,Cc1ccc(C(C)C)c(OC(=O)c2ccc(-c3ccccc3)cc2)c1,33.8

# From ChEMBL document CHEMBL2086321, “Modulation of thermo-transient receptor potential (thermo-TRP) channels by thymol-based compounds” (Bioorg Med Chem Lett, 2012)
